The text below walks through data of ChEMBL document CHEMBL1681784, “Development of sulfonamide AKT PH domain inhibitors” (Bioorg Med Chem, 2011).

Molecules are shown by their SMILES. Active and inactive are the calls of the source. The rule behind the calls is not given here. Bounds are passed on as bounds.

For assay [1], the system named is BXPC-3. In words: Cytotoxicity against human BxPC3 cells by MTT assay. The class given is functional, cell-based.
Assay [2] relates to BXPC-3. As to the kind of experiment: Inhibition of AKT phosphorylation at serine 473 residue in human BxPC3 cells at 10 uM after 4 hrs by ELISA. Type of assay: cell-based. In short, it runs like this:
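BxPC3 cells kept in DMEM with 10% heat-inactivated FBS and 4.5 g/L glucose under 5% CO2, mycoplasma-free. Compound made fresh as a 10 mM DMSO stock and dosed at 10 μM final into the medium for 4 h. Equal amounts of lysate run on an MSD pSer473-AKT/total AKT plate; read-out is the pAKT/AKT ratio.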
On the technique in general: In an ELISA, binding on a coated surface is turned into a signal by an enzyme label.

As usually defined, the IC50 is the concentration at which inhibition is half-maximal. High values mean a need for much substance, low ones inhibition by little substance. In the assay with BXPC-3 [1], `CC(=O)Nc1ccc(S(=O)(=O)Nc2nnc(C(C)(C)C)s2)cc1` returned an IC50 of more than 300 µM.
Consider `Nc1ccc(S(=O)(=O)Nc2nncs2)cc1`, for which the IC50 in the assay with BXPC-3 [1] is more than 300 µM.
In the assay on BXPC-3 [1], `CCCCCCc1ccc(S(=O)(=O)Nc2nncs2)cc1` registered a concentration for half-maximal inhibition (IC50) of 266 µM.
The same measure, in the same setting: then `CCCCCCCCCC(=O)Nc1ccc(S(=O)(=O)Nc2nnc(C(=O)OCC)s2)cc1`, with 117 µM.
On to `CCCCCCCCCC(=O)Nc1ccc(S(=O)(=O)Nc2nnc(S(N)(=O)=O)s2)cc1`, for which the IC50 in the assay on BXPC-3 [1] was more than 300 µM.
Consider `CC(=O)Nc1ccc(S(=O)(=O)Nc2nnc(CO)s2)cc1`, for which the concentration for half-maximal inhibition (IC50) in the assay with BXPC-3 [1] was more than 300 µM.
For `CCCCCCCCCCCCc1ccccc1S(=O)(=O)Nc1nncs1`, in the assay with BXPC-3 [2], the inhibition result is “inactive”. In addition, it took 74 µM to reach half-maximal inhibition in the assay with BXPC-3 [1] (IC50).
With `CCCCCCCCCCCCc1ccc(S(=O)(=O)Nc2nnc(C)s2)cc1`, in the assay on BXPC-3 [1], 51 µM corresponded to half-maximal inhibition (IC50).
Take `CCCCCCCCCCCCc1ccc(S(=O)(=O)Nc2ccccc2)cc1`: the inhibition entry in the assay on BXPC-3 [2] is “inactive”. The IC50 with BXPC-3 [1] was 38 µM.
Regarding `O=S(=O)(Nc1nncs1)c1ccc(-c2ccccc2)cc1`, the IC50 with BXPC-3 [1] was more than 300 µM.
As to `CCOC(=O)c1nnc(NS(=O)(=O)c2ccc(NC(C)=O)cc2)s1`, the 50% inhibitory concentration (IC50) in the assay with BXPC-3 [1] was more than 300 µM.
Still for that read-out and setting: the result for `CC(=O)Nc1ccc(S(=O)(=O)Nc2nncs2)cc1` reads more than 300 µM.
`CCCCCCCCCC(=O)Nc1ccc(S(=O)(=O)Nc2nnc(C(C)(C)C)s2)cc1` came in with an IC50 in the assay on BXPC-3 [1] of more than 300 µM.
For `CCc1nnc(NS(=O)(=O)c2ccc(N)cc2)s1` [SULFAETHIDOLE], the half-inhibitory concentration (IC50) in the assay with BXPC-3 [1] was more than 300 µM.
Still for that read-out and setting: the result for `CCCCCCCCCC(=O)Nc1ccc(S(=O)(=O)Nc2nncs2)cc1` reads 180 µM.
Regarding `CCOC(=O)Cc1nnc(NS(=O)(=O)c2ccc(NC(C)=O)cc2)s1`, the IC50 in the assay on BXPC-3 [1] worked out at 176 µM.
For the compound `COCCOCCOCC(=O)Nc1ccc(S(=O)(=O)Nc2nncs2)cc1`, the IC50 with BXPC-3 [1] is more than 300 µM.
Still for that read-out and setting: then `CCCCCCCCCC(=O)Nc1ccc(S(=O)(=O)Nc2nnc(CC(=O)O)s2)cc1`, with more than 300 µM.
Compound `CCCCCCCCCCCCc1ccc(S(=O)(=O)Nc2nnc(CC(=O)O)s2)cc1` returned a half-inhibitory concentration (IC50) in the assay on BXPC-3 [1] of 117 µM.
`Cc1nnc(NS(=O)(=O)c2ccc(N)cc2)s1` [SULFAMETHIZOLE]: the IC50 with BXPC-3 [1] is more than 300 µM.
`CCc1nnc(NS(=O)(=O)c2ccc(NC(C)=O)cc2)s1` came in with a half-maximal inhibitory concentration (IC50) in the assay with BXPC-3 [1] of more than 300 µM.
In the assay on BXPC-3 [1], `Nc1ccc(S(=O)(=O)Nc2nnc(CO)s2)cc1` gave an IC50 of more than 300 µM.
In the assay on BXPC-3 [1], `Nc1ccc(S(=O)(=O)Nc2nnc(CC(=O)O)s2)cc1` showed a half-inhibitory concentration (IC50) of more than 300 µM.
In the assay on BXPC-3 [1], `CCCCCCCCCC(=O)Nc1ccc(S(=O)(=O)Nc2nnc(CO)s2)cc1` yielded a 50% inhibitory concentration (IC50) of 189 µM.
With `CCCCCCCCCCCCc1cccc(S(=O)(=O)Nc2nncs2)c1`, the inhibition entry in the assay on BXPC-3 [2] was “inactive”. The midpoint of inhibition in the assay with BXPC-3 [1], the IC50, lay at 71 µM.
For the compound `CCCCCCCCCC(=O)Nc1ccc(S(=O)(=O)Nc2nnc(C)s2)cc1`, it took 149 µM to reach half-maximal inhibition in the assay on BXPC-3 [1] (IC50).
On to `CCCCCCCCCC(=O)Nc1ccc(S(=O)(=O)Nc2nnc(CC(=O)OCC)s2)cc1`, for which, in the assay on BXPC-3 [1], half-maximal inhibition (IC50) required 170 µM.
Still for that read-out and setting: then `CC(C)(C)c1nnc(NS(=O)(=O)c2ccc(N)cc2)s1` [GLYBUTHIAZOL], with more than 300 µM; and `CC(=O)Nc1ccc(S(=O)(=O)Nc2nnc(S(N)(=O)=O)s2)cc1`, with more than 300 µM; and `O=S(=O)(Nc1nnc(CO)s1)c1ccc(-c2ccccc2)cc1`, with more than 300 µM.
The compound `CC(=O)Nc1ccc(S(=O)(=O)Nc2nnc(C)s2)cc1` yielded an IC50 in the assay on BXPC-3 [1] of more than 300 µM.
In turn, `CCCCCCCCCC(=O)Nc1ccc(S(=O)(=O)Nc2nnc(CC)s2)cc1` showed a concentration for half-maximal inhibition (IC50) with BXPC-3 [1] of 146 µM.
Same read-out and setting: the result for `CC(=O)Nc1ccc(S(=O)(=O)Nc2nnc(CC(=O)O)s2)cc1` reads more than 300 µM.
`CCCCc1ccc(S(=O)(=O)Nc2nncs2)cc1` registered a half-maximal inhibitory concentration (IC50) with BXPC-3 [1] of more than 300 µM.
`Nc1ccc(S(=O)(=O)Nc2nnc(S(N)(=O)=O)s2)cc1` registered an IC50 with BXPC-3 [1] of more than 300 µM.
